Measured values taken from ChEMBL document CHEMBL1135349, “Synthesis and evaluation of novel pyrrolidinyl sordaricin derivatives as antifungal agents” (2002).
In brackets after ≈: the same amount, converted by molar mass.

How the values were obtained:
Type in all cases: functional
Candida tropicalis = assay: Minimum concentration required to inhibit the growth of Candida tropicalis ATCC750 was determined
How it was run: (§1)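 Yeast cells grown in microplates in RPMI1640 buffered to pH 7.0 at 35 °C, without serum. The MIC is the lowest concentration that inhibits growth by 80%.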

Cryptococcus neoformans = assay: Minimum concentration required to inhibit the growth of Cryptococcus neoformans TIMM1855 was determined
How it was run: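 Medium was yeast nitrogen base buffered at pH 7.0, with microplates incubated at 35 °C. The MIC was defined as the lowest concentration producing 80% growth inhibition.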

Candida albicans [1] = assay: Minimum concentration required to inhibit the growth of Candida albicans SANK51486 was determined; how it was run: as §1
Candida albicans [2] = assay: Minimum concentration required to inhibit the growth of Candida albicans ATCC 24433 was determined; how it was run: as §1
Candida albicans [3] = assay: Minimum concentration required to inhibit the growth of Candida albicans ATCC 24433 was determined in the presence of horse serum (20%).
How it was run: (§2)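 Run in RPMI1640 buffered at pH 7.0 with 20% horse serum added for the incubation, in microplates at 35 °C. The MIC is the lowest concentration inhibiting growth by 80%.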

Candida albicans [4] = assay: Minimum concentration required to inhibit the growth of Candida albicans TIMM3164 was determined; how it was run: as §1
Candida parapsilosis = assay: Minimum concentration required to inhibit the growth of Candida parapsilosis ATCC 90018 was determined; details: Lodderomyces parapsilosis; how it was run: as §1
Aspergillus fumigatus = assay: Minimum concentration required to inhibit the growth of Aspergillus fumigatus ATCC 26430 was determined
How it was run: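 Microplate broth assay in RPMI1640 buffered at pH 7.0, incubated at 30 °C. The MIC was taken as the lowest test concentration giving 80% growth inhibition.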

Nakaseomyces glabratus = assay: Minimum concentration required to inhibit the growth of Candida glabrata ATCC 90030 was determined; how it was run: as §1
Candida albicans [5] = assay: Minimum concentration required to inhibit the growth of Candida albicans ATCC 64550 was determined; how it was run: as §1
Candida albicans [6] = assay: Minimum concentration required to inhibit the growth of Candida albicans SANK51486 was determined in the presence of horse serum (20%).; how it was run: as §2

For CC(C)C1=CC2CC3(C=O)[C@@H]4CC[C@@H](C)[C@H]4CC2(CS[C@@H]2C[C@H](C)N(Cc4ccccc4)C2)C13C(=O)O (some centres undefined), the MIC (Candida tropicalis) was 4 µg/mL (≈ 7.67 µM), the MIC (Cryptococcus neoformans) was over 16 µg/mL and the MIC (Candida albicans [1]) was 0.25 µg/mL (≈ 0.479 µM). For the same compound, the MIC (Candida albicans [2]) was 0.5 µg/mL (≈ 0.958 µM), the MIC (Candida albicans [3]) was 8 µg/mL and the MIC (Candida albicans [4]) was 1 µg/mL (≈ 1.92 µM). For the same compound, the MIC (Candida parapsilosis) was over 16 µg/mL, the MIC (Aspergillus fumigatus) was over 16 µg/mL and the MIC (Nakaseomyces glabratus) was over 16 µg/mL. It also gave an MIC (Candida albicans [5]) of 1 µg/mL (≈ 1.92 µM) and an MIC (Candida albicans [6]) of 4 µg/mL.
OC(Cn1cncn1)(Cn1cncn1)c1ccc(F)cc1F [FLUCONAZOLE] showed an MIC (Candida tropicalis) of 2 µg/mL (≈ 6.53 µM), an MIC (Cryptococcus neoformans) of over 4 µg/mL and an MIC (Candida albicans [1]) of 0.25 µg/mL (≈ 0.816 µM). It also gave an MIC (Candida albicans [2]) of 0.5 µg/mL (≈ 1.63 µM), an MIC (Candida albicans [4]) of over 4 µg/mL and an MIC (Candida parapsilosis) of 0.5 µg/mL (≈ 1.63 µM). The MIC (Aspergillus fumigatus) was over 4 µg/mL, the MIC (Nakaseomyces glabratus) was over 4 µg/mL and the MIC (Candida albicans [5]) was over 4 µg/mL.
CC(C)C1=CC2CC3(C=O)[C@@H]4CC[C@@H](C)[C@H]4CC2(CO[C@@H]2C[C@H](C)N(Cc4ccc5c(c4)OCO5)C2)C13C(=O)O (some centres undefined) gave an MIC (Candida tropicalis) of 4 µg/mL (≈ 7.28 µM), an MIC (Cryptococcus neoformans) of over 16 µg/mL and an MIC (Candida albicans [1]) of 0.13 µg/mL (≈ 0.236 µM). For the same compound, the MIC (Candida albicans [2]) was 0.25 µg/mL (≈ 0.455 µM), the MIC (Candida albicans [3]) was 1 µg/mL and the MIC (Candida albicans [4]) was 0.5 µg/mL (≈ 0.91 µM). The MIC (Candida parapsilosis) was over 16 µg/mL, the MIC (Aspergillus fumigatus) was over 16 µg/mL and the MIC (Nakaseomyces glabratus) was over 16 µg/mL. For the same compound, the MIC (Candida albicans [5]) was 0.5 µg/mL (≈ 0.91 µM) and the MIC (Candida albicans [6]) was 0.5 µg/mL.
C/C=C/C=C\C(=O)O[C@H]1[C@H](O)[C@H](OCC23C[C@@H]4[C@H](C)CC[C@H]4C4(C=O)CC2C=C(C(C)C)C34C(=O)O)O[C@H](C)[C@H]1OC (some centres undefined) was tested, and the MIC (Candida tropicalis) was 0.5 µg/mL (≈ 0.852 µM), the MIC (Cryptococcus neoformans) was 0.25 µg/mL (≈ 0.426 µM) and the MIC (Candida albicans [1]) was 0.25 µg/mL (≈ 0.426 µM). It also gave an MIC (Candida albicans [2]) of 0.5 µg/mL (≈ 0.852 µM), an MIC (Candida albicans [3]) of 4 µg/mL and an MIC (Candida albicans [4]) of 0.5 µg/mL (≈ 0.852 µM). For the same compound, the MIC (Candida parapsilosis) was over 4 µg/mL, the MIC (Aspergillus fumigatus) was over 4 µg/mL and the MIC (Nakaseomyces glabratus) was over 4 µg/mL. The MIC (Candida albicans [5]) was 0.5 µg/mL (≈ 0.852 µM).
COc1ccc(CN2C[C@H](OCC34C[C@@H]5[C@H](C)CC[C@H]5C5(C=O)CC3C=C(C(C)C)C45C(=O)O)C[C@@H]2C)cc1 (some centres undefined) was tested, and the MIC (Candida tropicalis) was 4 µg/mL (≈ 7.47 µM), the MIC (Cryptococcus neoformans) was over 16 µg/mL and the MIC (Candida albicans [1]) was 0.25 µg/mL (≈ 0.467 µM). It also gave an MIC (Candida albicans [2]) of 0.5 µg/mL (≈ 0.933 µM), an MIC (Candida albicans [3]) of 1 µg/mL and an MIC (Candida albicans [4]) of 0.5 µg/mL (≈ 0.933 µM). The MIC (Candida parapsilosis) was over 16 µg/mL, the MIC (Aspergillus fumigatus) was over 16 µg/mL and the MIC (Nakaseomyces glabratus) was 16 µg/mL (≈ 29.9 µM). The MIC (Candida albicans [5]) was 0.5 µg/mL (≈ 0.933 µM) and the MIC (Candida albicans [6]) was 0.5 µg/mL.
In the case of CC(C)C1=CC2CC3(C=O)[C@@H]4CC[C@@H](C)[C@H]4CC2(CO[C@@H]2C[C@H](C)N(Cc4ccccc4)C2)C13C(=O)O (some centres undefined), the MIC (Candida tropicalis) is reported as 8 µg/mL (≈ 15.8 µM), the MIC (Cryptococcus neoformans) is reported as over 16 µg/mL and the MIC (Candida albicans [1]) is reported as 0.5 µg/mL (≈ 0.989 µM). It also gave an MIC (Candida albicans [2]) of 1 µg/mL (≈ 1.98 µM), an MIC (Candida albicans [3]) of 4 µg/mL and an MIC (Candida albicans [4]) of 2 µg/mL (≈ 3.95 µM). For the same compound, the MIC (Candida parapsilosis) was over 16 µg/mL, the MIC (Aspergillus fumigatus) was over 16 µg/mL and the MIC (Nakaseomyces glabratus) was over 16 µg/mL. It also gave an MIC (Candida albicans [5]) of 2 µg/mL (≈ 3.95 µM) and an MIC (Candida albicans [6]) of 1 µg/mL.
C=C(C)CN1C[C@H](OCC23C[C@@H]4[C@H](C)CC[C@H]4C4(C=O)CC2C=C(C(C)C)C34C(=O)O)O[C@H](C)[C@@H](OC)C1 (some centres undefined) was tested, and the MIC (Candida tropicalis) was 0.13 µg/mL (≈ 0.245 µM), the MIC (Cryptococcus neoformans) was 0.25 µg/mL (≈ 0.472 µM) and the MIC (Candida albicans [1]) was 0.02 µg/mL (≈ 0.0378 µM). The MIC (Candida albicans [2]) was 0.03 µg/mL (≈ 0.0566 µM), the MIC (Candida albicans [3]) was 0.5 µg/mL and the MIC (Candida albicans [4]) was 0.03 µg/mL (≈ 0.0566 µM). For the same compound, the MIC (Candida parapsilosis) was over 16 µg/mL, the MIC (Aspergillus fumigatus) was over 16 µg/mL and the MIC (Nakaseomyces glabratus) was 0.25 µg/mL (≈ 0.472 µM). It also gave an MIC (Candida albicans [5]) of 0.03 µg/mL (≈ 0.0566 µM) and an MIC (Candida albicans [6]) of 0.25 µg/mL.
